Compound activity: PubChem, The Scripps Research Institute Molecular Screening Center
TAAR1 antag: human TAAR1 antagonists, primary screen, Fluo-8 calcium fluorescence, CHO RD-HGA16 cells; Trace amine-associated receptor 1 (Homo sapiens), Q96RJ0; antagonist; inhibition, % at 3 µM; actives 1.5% (n = 360,000);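 active = inhibition above a per-plate cutoff, the mean inhibition of test compounds on that plate plus 3 SD, cut at about 49% in these data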;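 also: 0% = DMSO plus EC80 beta-PEA response and 100% = DMSO alone without agonist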
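Material: CHO RD-HGA16 cells bearing hTAAR1; compound dosing: one-point dosing, 3 µM nominal final; schedule: dye loading 75 min at 37 °C, then 30 min room temperature; measured by: calcium fluorescence with Fluo-8; control set: vehicle and agonist controls; replication: n of 1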
GPR7 antagonist: GPR7 receptor antagonists, primary screen, cell-based, fluorescence, single concentration; inhibition, % at 4.4 µM; GPR7-expressing cells, fluorescence antagonist assay; actives 1.1% (n = 290,000); in the data active = inhibition above about 16%, passing the limit was not always enough;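 also: cells stimulated with the agonist NPW; 0% = agonist with vehicle and 100% = vehicle without agonist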
Target sequence (P48145 whole entry, looked up): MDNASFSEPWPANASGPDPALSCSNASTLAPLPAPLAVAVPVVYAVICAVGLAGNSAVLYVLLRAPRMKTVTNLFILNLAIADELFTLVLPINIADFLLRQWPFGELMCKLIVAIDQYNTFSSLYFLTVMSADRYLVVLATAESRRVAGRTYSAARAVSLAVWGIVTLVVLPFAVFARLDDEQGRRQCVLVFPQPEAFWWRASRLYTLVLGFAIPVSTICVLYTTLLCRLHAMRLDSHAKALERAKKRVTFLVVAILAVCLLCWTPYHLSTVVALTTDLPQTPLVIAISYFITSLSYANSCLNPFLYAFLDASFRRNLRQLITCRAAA
CHO parental Ca: ATP-evoked calcium signal inhibitors, parental CHO, primary screen, counter-screen for OX1R antagonist project, cell-based, fluorescence, Fluo-8 calcium dye. actives 0.63% (n = 330,000). parental CHO-K1, ATP-induced calcium, Fluo-8 fluorescence. inhibition, % at 5.6 µM;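 active = inhibition above that plate's mean sample inhibition plus 3 SD, cut at about 26% in these data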;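 also: 0% = ATP-challenged DMSO wells and 100% = DMSO wells without ATP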
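Assay system: parental CHO cells; Read-out basis: percent inhibition of ATP-evoked calcium rise, normalized to controls; Benchmarks: ATP and no-ATP DMSO wells; Compound dosing: single nominal dose of 5.6 µM per compound; Signal: Fluo-8 calcium dye fluorescence; Also added: ATP as calcium-mobilizing challenge; Repeats: singlicate.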
OX1R antag-1: antagonists of human orexin 1 receptor (OX1R); OX1R-expressing cells, FRET antagonist read-out; actives 1.8% (n = 330,000); Orexin/Hypocretin receptor type 1 (Homo sapiens), O43613; inhibition, % at 6.6 µM; in the data active = inhibition mostly above about 38%, no sharp cut-off; inactive = mostly below about 40%;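 also: 0% = agonist challenge alone and 100% = reference antagonist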
TAAR1 agonist: human TAAR1 agonists, primary screen, Fluo-8 calcium fluorescence, CHO RD-HGA16 cells. vehicle wells 0%, saturating PEA agonist 100%. activation, % at 3 µM. actives 0.99% (n = 360,000). AID 624467, 2012;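 active = activation above the mean activation of all test compounds in the run plus 3 SD, cut at about 38% in these data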
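Benchmarks: low control DMSO, high control PEA (EC100); System: CHO RD-HGA16 cells carrying human TAAR1 plus Gα16; Detection: Fluo-8 fluorescence, 5 s baseline then 140 s kinetic read; Schedule: 17-24 h plating, Fluo-8 75 min 37 °C, 30 min RT; Read-out basis: % activation from peak over basal fluorescence ratio, DMSO-to-PEA scaled.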
OX1R antag-2: OX1R (HCRTR1) antagonists, primary screen, fluorescence, CHO/OX1R cells, Fluo-8 calcium, orexin A; Orexin/Hypocretin receptor type 1 (Homo sapiens), O43613; Fluo-8 calcium fluorescence; inhibition, % at 5 µM; actives 0.43% (n = 330,000); AID 434989, 2010;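 active = inhibition above its plate's threshold, mean inhibition of all tested compounds on the plate plus 3 SD, cut at about 37% in these data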;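 also: 0% = orexin A challenge wells and 100% = SB-334867-A antagonist wells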
* = called active by the depositor; x = not tested or not shown. Sampled rows, rich in hits. Any-hit rate of the full collection: about 4.5%.

SMILES | TAAR1 antag | GPR7 antagonist | CHO parental Ca | OX1R antag-1 | TAAR1 agonist | OX1R antag-2
COC(=O)[C@@]12C[C@@H](CC(=O)NCC3CCCCC3)C(=O)N(Cc3ccccc3)C1=CCC(C)(C)C2 | -32 | x | x | x | -2 | x
COCCNC(=O)c1ccc2c3n(nc2c1)-c1ccc(C)cc1CO3 | 4 | x | -20 | 64* | 0 | -13
CN(C)c1ccc(N(C)C)c(C(O)(c2ccccc2)c2ccccc2)c1 | 5 | x | x | x | 2 | x
CC1CCCC(NC(=O)COC(=O)c2cc3ccccc3oc2=O)C1C (centres undefined) | -21 | x | -16 | 8 | 1 | -20
COc1ccc(Cl)cc1NC(=O)CSc1nnc(Cc2ccc(C)cc2)c(=O)[nH]1 | -19 | x | -5 | 50* | 1 | -15
O=S(=O)(Nc1cccnc1)c1ccc2c(c1)OCCO2 | -1 | 20* | 4 | 13 | 12 | -17
CCOC(=O)c1c(C)[nH]c(C)c1S(=O)(=O)NCc1ccccc1OCC | -17 | -9 | -3 | 62* | 2 | 14
O=C(NC(=S)NCCC1=CCCCC1)c1ccccc1Br | 13 | -8 | -12 | 65* | 14 | -10
C#CCOCCOCCOCCNc1nc(N2CCN(C(=O)CCCCCCCCCCNC(=O)[C@H](CCCCN)n3cc(C[C@@H](C)CC)nn3)CC2)nc(N2CCN(C(=O)CCCCCCCCCCNC(=O)[C@H](CCCCN)n3cc(C[C@@H](C)CC)nn3)CC2)n1 | x | x | 101* | -9 | x | 33
Cc1cc(C2(c3ccc(O)c(C)c3)C(=O)Nc3ccccc32)ccc1O | 25 | -11 | 43* | 13 | 23 | 18
CCC1(c2ccccc2)NC(=O)N(CC(=O)N(CC(=O)Nc2ccccc2C(F)(F)F)Cc2ccco2)C1=O (centres undefined) | 18 | x | -9 | 7 | 44* | -9
COc1ccc(S(N)(=O)=O)cc1C(=O)OCC(=O)N1c2ccccc2NC(=O)C1(C)C | 0 | x | -4 | -3 | 15 | 9
Cc1ccc(-c2cc(C(=O)Nc3cc(C(=O)O)ccc3C)c3ccccc3n2)cc1 | 16 | -10 | -7 | 19 | 11 | -13
CNc1cc(C(=O)Nc2cccc(OCc3ccccc3)c2)ncn1 | 29 | x | x | x | 5 | x
COc1cc(CNCC(C)C)cc(Br)c1OCC(=O)Nc1ccccc1 | 5 | 18* | -21 | 4 | 17 | -15
CC(/C=N/NC(=O)c1ccc(Br)cc1)=C\c1ccccc1 | -17 | -9 | 66* | 9 | 0 | 1
Cc1ccc(Cc2c(C3CCCCC3)nc3cc(C)c(Br)c(C)n23)cc1 | -29 | x | x | x | 1 | x
CN(C(=O)COC(=O)c1cc([N+](=O)[O-])ccc1N1CCOCC1)C1CCCCC1 | 4 | x | x | x | 2 | x
COc1ccccc1/C=C/C(=O)OCc1nc2ccccc2c(=O)[nH]1 | 6 | 6 | -45 | 46* | 0 | 2
Cc1[nH]c2ccccc2c1/C=N/Nc1ccccc1[N+](=O)[O-] | -34 | -16 | -18 | 67* | -2 | 2
COc1ccc(Cn2nnnc2C(c2cccs2)N2CCN(c3ccccc3)CC2)cc1 (centres undefined) | 5 | -9 | -9 | 29 | 6 | -23
CC(=O)C1=C(C)N(Cc2ccc(Br)cc2)C(=S)NC1c1ccc(F)cc1 (centres undefined) | 2 | x | x | x | 3 | x
COc1cccc(NC(=O)c2cc3cccc(OC)c3o/c2=N\O)c1 | x | -19 | 16 | 93* | x | 40*
O=[N+]([O-])c1ccc(Nc2cccc3c2[nH]c2c(-c4ccccc4)nccc23)c([N+](=O)[O-])c1 | 3 | x | x | x | 0 | x
Cn1cc(/C=C/c2cc[n+](C)cc2)c2cc(F)ccc21 | x | -15 | -7 | 44* | x | -8
O=C(COC(=O)c1cccnc1Nc1ccccc1F)NCCN1C(=O)CSC1=O | -6 | 4 | -14 | 55* | 3 | 15
